Experimental data taken from ChEMBL document CHEMBL1806391, “Synthesis and biological evaluation of novel 5-alkyl-2-arylthio-6-((3,4-dihydroquinolin-1(2H)-yl)methyl)pyrimidin-4(3H)-ones as potent non-nucleoside HIV-1 reverse transcriptase inhibitors” (Bioorg Med Chem, 2011).
Activity calls are given as the source filed them. No cut-off for these calls is given here.

How the values were obtained:
[1] = system: Human immunodeficiency virus 2; experiment: Antiviral activity against wild type Human immunodeficiency virus 2 ROD infected in human MT4 cells assessed as protection against virus-induced cytotoxicity after 5 days by MTT assay; type: functional, organism-based; settings: Human immunodeficiency virus 2, ISOLATE ROD, MT4, 120 h
Outline: (§1)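 MT-4 cells, spun 5 min at 1000 rpm, were resuspended at 6 × 10⁵ cells/mL and infected with HIV-1 IIIB or HIV-2 ROD. Compounds were added at the start in serial fivefold dilutions, in triplicate wells. Viability was read by MTT reduction at 540 and 690 nm five days post-infection. EC₅₀ is the concentration giving 50% protection from viral cytopathic effect, using the median OD of three wells.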

[2] = Cytotoxic activity against human MT4 cells assessed as viability of mock-infected cells after 5 days by MTT assay; type: cell-based
Outline: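 Mock-infected, exponentially growing MT-4 cells (6 × 10⁵ cells/mL) were exposed to serial fivefold compound dilutions in triplicate wells. After 5 days, viability was read by MTT formazan absorbance at 540 and 690 nm. CC₅₀ is the concentration that lowered OD540 of the mock-infected control by 50%, using the median OD of three wells.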

[3] = system: Human immunodeficiency virus 2; experiment: Antiviral activity against Human immunodeficiency virus 2 ROD infected in human MT4 cells assessed as inhibition of viral replication; type: functional, organism-based; settings: ISOLATE ROD; outline: as §1
[4] = system: Human immunodeficiency virus 1; experiment: Antiviral activity against wild type Human immunodeficiency virus 1 3B infected in human MT4 cells assessed as protection against virus-induced cytotoxicity after 5 days by MTT assay; type: functional, organism-based; settings: MT4, 120 h; outline: as §1
[5] = Selectivity index, ratio of CC50 for human MT4 cells to EC50 for wild type Human immunodeficieny virus 1 3B infected in human MT4 cells; type: toxicity, cell-based; settings: read-out: Ratio CC50/EC50
Outline: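 SI is CC₅₀ in mock-infected MT-4 cells divided by EC₅₀ against HIV-1 IIIB, both from 5-day MTT assays in triplicate wells.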

| Compound | EC50 [1] [µM] | CC50 at 120 h [2] [µM] | inhibition [3] | EC50 [4] [µM] | selectivity ratio [5] |
| --- | --- | --- | --- | --- | --- |
| CCc1c(CN2CCCc3ccccc32)nc(SCC(=O)c2ccc(C#N)cc2)[nH]c1=O | > 115 | 115 | inactive | 1.06 | 109 |
| O=c1cc(CN2CCCc3ccccc32)nc(SCc2ccc(F)cc2)[nH]1 | > 182 | 182 | inactive | 29.7 | 6 |
| CCc1c(CN2CCCc3ccccc32)nc(SCC(=O)c2ccc(C)cc2)[nH]c1=O | > 288 | 288 | inactive | 1.06 | 271 |
| O=c1cc(CN2CCCc3ccccc32)nc(SCc2ccc([N+](=O)[O-])cc2)[nH]1 | > 73.9 | 73.9 | inactive | ≥ 49.5 | ≤ 2 |
| Cc1ccc(C(=O)CSc2nc(CN3CCCc4ccccc43)cc(=O)[nH]2)cc1 | > 156 | 156 | inactive | 28 | 6 |
| CCc1c(CN2CCCc3ccccc32)nc(SCc2ccccc2)[nH]c1=O | > 4.8 | 4.8 | inactive | > 4.8 | < 1 |
| Cc1c(CN2CCCc3ccccc32)nc(SCc2ccc(F)cc2)[nH]c1=O | > 8.67 | 8.67 | inactive | > 8.67 | < 1 |
| COc1ccc(C(=O)CSc2nc(CN3CCCc4ccccc43)c(C)c(=O)[nH]2)cc1 | > 60.7 | 60.7 | inactive | 0.42 | 144 |
| COc1ccc(C(=O)CSc2nc(CN3CCCc4ccccc43)cc(=O)[nH]2)cc1 | > 160 | 160 | inactive | 24 | 7 |
| O=C(CSc1nc(CN2CCCc3ccccc32)cc(=O)[nH]1)c1ccc([N+](=O)[O-])cc1 | > 209 | 209 | inactive | > 209 | < 1 |
| COc1ccc(CSc2nc(CN3CCCc4ccccc43)cc(=O)[nH]2)cc1 | > 181 | 181 | inactive | 25.1 | 7 |
| Cc1c(CN2CCCc3ccccc32)nc(SCC(=O)c2ccc([N+](=O)[O-])cc2)[nH]c1=O | > 23.7 | 23.7 | inactive | ≥ 3.13 | ≤ 8 |
| O=C(CSc1nc(CN2CCCc3ccccc32)cc(=O)[nH]1)c1ccc(F)cc1 | > 136 | 136 | inactive | 29.6 | 5 |
| CC(C)Nc1cccnc1N1CCN(C(=O)c2cc3cc(NS(C)(=O)=O)ccc3[nH]2)CC1 [DELAVIRDINE] | – | > 3.83 | – | – | > 12 |
| O=C1Nc2ccc(Cl)cc2[C@@](C#CC2CC2)(C(F)(F)F)O1 [EFAVIRENZ] | – | > 6.34 | – | – | > 1430 |
| CCc1c(CN2CCCc3ccccc32)nc(SCc2ccc(OC)cc2)[nH]c1=O | > 147 | 147 | inactive | 0.59 | 244 |
| Cc1c(CN2CCCc3ccccc32)nc(SCc2ccccc2)[nH]c1=O | > 6.69 | 6.69 | inactive | > 6.69 | < 1 |
| Cc1ccc(C(=O)CSc2nc(CN3CCCc4ccccc43)c(C)c(=O)[nH]2)cc1 | > 62.4 | 62.4 | inactive | 1.95 | 32 |
| CCc1c(CN2CCCc3ccccc32)nc(SCC(=O)c2ccc(F)cc2)[nH]c1=O | > 156 | 156 | inactive | 0.57 | 273 |
| O=c1cc(CN2CCCc3ccccc32)nc(SCc2ccccc2)[nH]1 | > 94.2 | 94.2 | inactive | ≥ 32.2 | ≤ 3 |
| O=c1cc(CN2CCCc3ccccc32)nc(SCc2ccc(Cl)cc2)[nH]1 | > 53.6 | > 53.6 | inactive | > 53.6 | < 1 |
| CCc1c(CN2CCCc3ccccc32)nc(SCc2ccc(C#N)cc2)[nH]c1=O | > 59.7 | 59.7 | inactive | 0.48 | 125 |

| Compound | EC50 [1] [µM] | CC50 at 120 h [2] [µM] | inhibition [3] | EC50 [4] [µM] | selectivity ratio [5] |
| --- | --- | --- | --- | --- | --- |
| Cc1cn([C@H]2C[C@H](N=[N+]=[N-])[C@@H](CO)O2)c(=O)[nH]c1=O [ZIDOVUDINE] | – | > 93.5 | – | – | > 6190 |
| Cc1ccc(CSc2nc(CN3CCCc4ccccc43)cc(=O)[nH]2)cc1 | > 64.3 | 64.3 | inactive | > 64.3 | < 1 |
| Cc1c(CN2CCCc3ccccc32)nc(SCC(=O)c2ccc(Cl)cc2)[nH]c1=O | > 42.1 | 42.1 | inactive | 2.16 | 19 |
| CCc1c(CN2CCCc3ccccc32)nc(SCc2ccc(F)cc2)[nH]c1=O | > 133 | 133 | inactive | > 133 | < 1 |
| N#Cc1ccc(CSc2nc(CN3CCCc4ccccc43)cc(=O)[nH]2)cc1 | > 86.8 | 86.8 | inactive | ≥ 43 | ≤ 2 |
| CCc1c(CN2CCCc3ccccc32)nc(SCc2ccc([N+](=O)[O-])cc2)[nH]c1=O | > 195 | 195 | inactive | 1.03 | 188 |
| CCc1c(CN2CCCc3ccccc32)nc(SCC(=O)c2ccc(OC)cc2)[nH]c1=O | > 61.8 | 61.8 | inactive | 0.38 | 164 |
| Cc1ccc(CSc2nc(CN3CCCc4ccccc43)c(C)c(=O)[nH]2)cc1 | > 86.2 | ≥ 86.2 | inactive | ≥ 86.2 | ≤ 1 |
| O=C(CSc1nc(CN2CCCc3ccccc32)cc(=O)[nH]1)c1ccccc1 | > 153 | 153 | inactive | 24.6 | 6 |
| N#Cc1ccc(C(=O)CSc2nc(CN3CCCc4ccccc43)cc(=O)[nH]2)cc1 | > 197 | > 197 | inactive | > 197 | > 1 |
| CCc1c(CN2CCCc3ccccc32)nc(SCC(=O)c2ccc(Cl)cc2)[nH]c1=O | > 275 | 275 | inactive | 1.01 | 249 |
| CCc1c(CN2CCCc3ccccc32)nc(SCC(=O)c2ccc([N+](=O)[O-])cc2)[nH]c1=O | > 111 | 111 | inactive | 1.98 | 56 |
| CCc1c(CN2CCCc3ccccc32)nc(SCc2ccc(C)cc2)[nH]c1=O | > 160 | 160 | inactive | ≥ 5.42 | < 29 |
| Cc1c(CN2CCCc3ccccc32)nc(SCc2ccc(Cl)cc2)[nH]c1=O | > 65.5 | 65.5 | inactive | ≥ 2.25 | ≤ 29 |
| Cc1c(CN2CCCc3ccccc32)nc(SCc2ccc(C#N)cc2)[nH]c1=O | > 13 | 13 | inactive | 1.78 | 7 |
| CCc1c(CN2CCCc3ccccc32)nc(SCc2ccc(Cl)cc2)[nH]c1=O | > 135 | 135 | inactive | ≥ 5.42 | ≤ 25 |
| Cc1c(CN2CCCc3ccccc32)nc(SCC(=O)c2ccccc2)[nH]c1=O | > 12.2 | 12.2 | inactive | 0.39 | 31 |
| Cc1c(CN2CCCc3ccccc32)nc(SCC(=O)c2ccc(C#N)cc2)[nH]c1=O | > 44.5 | 44.5 | inactive | 7.35 | 6 |
| Cc1ccnc2c1NC(=O)c1cccnc1N2C1CC1 [NEVIRAPINE] | – | > 15 | – | – | – |
| COc1ccc(CSc2nc(CN3CCCc4ccccc43)c(C)c(=O)[nH]2)cc1 | > 59.6 | 59.6 | inactive | 0.64 | 93 |
| Cc1c(CN2CCCc3ccccc32)nc(SCc2ccc([N+](=O)[O-])cc2)[nH]c1=O | > 76.9 | 76.9 | inactive | 1.88 | 41 |
